The results in this text go back to ChEMBL document CHEMBL1649522, “Effect of rifampin, a potent inducer of drug-metabolizing enzymes, on the pharmacokinetics of raltegravir” (Antimicrob Agents Chemother, 2009).

Common to all, as to format: ADME, organism-based
Data set [1] can be described thus: AUC (0 to infinity) in healthy human at […], po administered as single dose in presence of […], po rifampin. The settings on record: plasma. The arrangement: route oral, time infinity. In short, it runs like this:
(§1)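 Same subjects after a washout of at least 4 days, given rifampin 600 mg orally once daily for 15 days. On day 14, a single fasted oral 400 mg raltegravir dose was given with rifampin. Plasma sampled 0–48 h postdose and assayed by HPLC-MS/MS. AUC0-∞ by biexponential fit plus trapezoidal rule. Cmax, Tmax and nominal 12 h C12 read directly.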

Data set [2] can be described thus: Primary phase half life in healthy human at […], po administered as single dose in presence of […], po rifampin. The settings on record: in vivo. In short, it runs like this:
(§2)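 Study 1: open-label two-period fixed-sequence design in healthy adults (nine completed). A single 400 mg oral dose was given fasted (8 h before, 4 h after), then after at least 4 days washout, 600 mg rifampin orally once daily for 15 days, with 400 mg raltegravir given on day 14. Plasma sampled 0–48 h; LC-MS/MS (LLOQ 2 ng/ml). Biexponential fit weighted 1/(predicted concentration)²; t1/2 = ln(2)/α or β.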

A short description of data set [3]: Cmin in healthy human at […], po BID for 4 days after 12 hrs. Details: route oral. The settings on record: in vivo, read-out: Cmin. In short, it runs like this:
(§3)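 Healthy male and female subjects given raltegravir 400 mg orally every 12 h for 4 days. A light meal was taken 2 h before the day 4 morning dose. Plasma sampled 0–12 h after that dose and assayed by HPLC-MS/MS (LLOQ 2 ng/ml). AUC0-12 by linear-up/log-down trapezoidal rule. Cmax, Tmax and nominal 12 h C12 read from the data.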

The nature of data set [4]: AUC(0 to 12 hrs) in healthy human at […], po BID for 4 days. The settings on record: plasma. The arrangement: time < 12 hr, route oral. The method, boiled down:
as §3

Data set [5] can be described thus: Tmax in healthy human at […], po BID for 14 days in presence of […], po rifampin. The settings on record: in vivo. In short, it runs like this: (§4)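 Same subjects given raltegravir 800 mg orally every 12 h plus rifampin 600 mg orally once daily for 14 days. A light meal was taken 2 h before the day 14 morning dose. Plasma sampled 0–12 h postdose and assayed by HPLC-MS/MS. AUC0-12 by linear-up/log-down trapezoidal rule. Cmax, Tmax and C12 read directly.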

A short description of data set [6]: Terminal half life in healthy human at […], po administered as single dose. The arrangement: route oral. The settings on record: in vivo, read-out: beta t1/2 (converted). In short, it runs like this: as §2
Data set [7] is described as follows: AUC(0 to 12 hrs) in healthy human at […], po BID for 14 days in presence of […], po rifampin. The arrangement: time < 12 hr, route oral. The settings on record: plasma. The method, boiled down:
as §4

Data set [8] is described as follows: Cmax in healthy human at […], po BID for 14 days in presence of […], po rifampin. Details: route oral. The settings on record: in vivo. The method, boiled down:
as §4

Data set [9] can be described thus: Cmax in healthy human at […], po administered as single dose in presence of […], po rifampin. The arrangement: route oral. The settings on record: in vivo. The method, boiled down:
as §1

Data set [10] can be described thus: AUC (0 to infinity) in healthy human at […], po administered as single dose. The arrangement: time infinity, route oral. The settings on record: plasma. The method, boiled down:
(§5)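 Healthy male and female subjects (n=9), fasted 8 h before and 4 h after a single oral 400 mg raltegravir dose. Plasma sampled 0–48 h postdose and measured by liquid-liquid extraction then reverse-phase HPLC-MS/MS (LLOQ 2 ng/ml). AUC0-∞ from a biexponential fit plus linear/log trapezoidal rule. Cmax and Tmax read from the data. C12 taken at the nominal 12 h sample.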

A short description of data set [11]: Cmin in healthy human at […], po BID for 14 days after 12 hrs in presence of […], po rifampin. The settings on record: in vivo, read-out: Cmin. The method, boiled down:
as §4

Data set [12] is described as follows: Cmin in healthy human at […], po administered as single dose after 12 hrs. Details: route oral. The settings on record: in vivo, read-out: Cmin. The method, boiled down:
as §5

Data set [13] is described as follows: Tmax in healthy human at […], po administered as single dose in presence of […], po rifampin. The settings on record: in vivo. The method, boiled down: as §1
A short description of data set [14]: Cmin in healthy human at […], po administered as single dose after 12 hrs in presence of […], po rifampin. The settings on record: in vivo, read-out: Cmin. The method, boiled down:
as §1

Data set [15] can be described thus: Cmax in healthy human at […], po administered as single dose. Details: route oral. The settings on record: in vivo. In short, it runs like this:
as §5

Data set [16] can be described thus: Primary phase half life in healthy human at […], po administered as single dose. The arrangement: route oral. The settings on record: in vivo. The method, boiled down: as §2
The nature of data set [17]: Terminal half life in healthy human at […], po administered as single dose in presence of […], po rifampin. The settings on record: in vivo, read-out: beta t1/2 (converted). The method, boiled down: as §2

By AUC(0-inf) is commonly meant the area under the concentration-time curve extrapolated to infinity. As usually defined, the AUC is concentration integrated over time. As a reminder, the Tmax is the time at which the peak concentration occurs. A word on the Cmax: it is the highest concentration seen after dosing.

Take `Cc1nnc(C(=O)NC(C)(C)c2nc(C(=O)NCc3ccc(F)cc3)c(O)c(=O)n2C)o1` [RALTEGRAVIR]: the AUC(0-inf) in data set [1] was 16.5 µM·h; in data set [10], 27.6 µM·h. The half-life in [2] is 0.93 h; in data set [6], 8.5 h; in data set [16], 1.07 h; in data set [17], 9.6 h. In addition, the concentration at 12 h came out at 92.5 nM in [3], 43.5 nM in data set [11], 92.1 nM in data set [12] and 36.3 nM in [14]. Besides, the AUC at 12 h in data set [4] was determined as 4.61 µM·h; in data set [7], 5.85 µM·h. In addition, the Tmax in data set [5] turned out to be 1.75 h; in data set [13] it was 3 h. For the same molecule, the Cmax in data set [8] is 1950 nM; in [9], 5340 nM; in [15], 8610 nM.
